Assay outcomes: PubChem BioAssay, several laboratories
CTSL1 counter: cathepsin L1 inhibition, PFM18AAP counter-screen; recombinant F. hepatica cathepsin L1, Z-Leu-Arg-MCA fluorescence; inhibition, % at 5.96 µM; AID 1906; actives 0.49% (n = 300,000);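 active = inhibition above the mean of all tested compounds plus 3 SD, set per screening campaign, cut at about 17% in these data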;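 also: 0% = plate median of test compound wells and 100% = 1 µM Z-Phe-Ala-diazomethylketone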
HCV core dimer: blocks dimerization of HCV core protein; actives 0.33% (n = 300,000); inhibition, % at 5 µM; TR-FRET GST/Flag-core106 dimerization, 1536-well;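 active = inhibition above the mean of all tested compounds plus 3 SD, set per screening campaign, cut at about 45% in these data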
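Assay system: GST-tagged and Flag-tagged HCV core protein residues 1-106 / Times: compound-protein-antibody incubation 4 h at 22.5 °C / Signal: time-resolved FRET, ex 340 nm, em 617 and 671 nm / Evaluation: % inhibition based on acceptor/donor emission ratio / Benchmarks: wells lacking GST-core106 and wells with excess unlabelled core106 / Repeats: singlicate, one well per compound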
PP1 counter: counter-screen for PP5 inhibitors: inhibitors of human PP1-alpha; actives 0.9% (n = 320,000); purified PP1alpha, OMFP fluorescence; inhibition, % at 6.7 µM; AID 2235;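 active = inhibition above the mean inhibition of all tested compounds plus 3 SD, computed separately for each screening campaign, cut at about 15% in these data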
Myeloid diff 2: promotes myeloid progenitor differentiation | ER-HoxA9 myeloid progenitors, lysozyme-GFP differentiation, flow cytometry | calls only at 10 µM | actives 1% (n = 360,000) | AID 624256;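 active = normalized GFP-positive differentiation at or above the plate's own cutoff, the solvent-only control mean plus 3 SD; inconclusive = no clear call, values can overlap the other calls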;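 also: cells exposed to compound for four days before flow analysis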
PP5 primary: inhibitors of human protein phosphatase 5 (PP5); inhibition, % at 6.7 µM; purified PP5c, OMFP substrate fluorescence; P53041; actives 0.18% (n = 320,000);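 active = inhibition above the campaign's mean inhibition across all tested compounds plus 3 SD, cut at about 9.5% in these data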;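 also: 0% = DMSO only and 100% = 100 µM cantharidin control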
Target sequence (P53041 whole entry, looked up): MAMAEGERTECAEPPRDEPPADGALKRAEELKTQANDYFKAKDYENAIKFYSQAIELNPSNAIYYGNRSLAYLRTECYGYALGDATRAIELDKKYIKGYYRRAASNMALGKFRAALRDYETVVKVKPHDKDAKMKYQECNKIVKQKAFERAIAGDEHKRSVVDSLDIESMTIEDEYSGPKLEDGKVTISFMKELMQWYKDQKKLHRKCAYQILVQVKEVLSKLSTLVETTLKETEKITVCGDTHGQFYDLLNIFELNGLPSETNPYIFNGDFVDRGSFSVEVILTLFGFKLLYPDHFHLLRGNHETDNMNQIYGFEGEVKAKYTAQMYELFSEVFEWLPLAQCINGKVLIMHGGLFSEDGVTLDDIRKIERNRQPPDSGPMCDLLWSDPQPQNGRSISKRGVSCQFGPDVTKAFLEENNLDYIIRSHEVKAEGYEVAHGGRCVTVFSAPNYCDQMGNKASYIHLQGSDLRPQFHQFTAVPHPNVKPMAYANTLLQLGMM
NadD block: inhibitors of Staphylococcus aureus NadD; purified NadD enzyme, colorimetric absorbance read-out; inhibition, % at 20 µM; actives 0.78% (n = 360,000); in the data active = inhibition above about 26%
PP1 confirm: human PP1 phosphatase inhibition, confirmation | shares compounds with PP1 counter | purified PP1alpha, OMFP substrate fluorescence | inhibition, % at 6.7 µM | actives 52% (n = 1,900) | AID 2358;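 active = mean PP1 inhibition above a set limit taken from the earlier primary screen, cut at about 15% in these data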
PP5 inh counter: counter-screen for PP1 inhibitors: human PP5 phosphatase inhibition; actives 4% (n = 1,900); purified PP5c, OMFP fluorescence; inhibition, % at 6.7 µM; shares compounds with PP1 counter;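 active = mean PP5 inhibition over triplicate wells above about 9.5% taken from the earlier PP1 screen, limit read from the data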
Numbers without * were called inactive; i = inactive; ? = inconclusive; nt = no result shown; ! = a repeat was not active. A selection: hits, their analogues and other compounds. The true share with any hit is near 3.1%.

SMILES	CTSL1 counter	HCV core dimer	PP1 counter	Myeloid diff 2	PP5 primary	NadD block	PP1 confirm	PP5 inh counter
CCCC(=O)N1CCCC1(C)C(=O)Nc1cc(C)ccc1C (stereo not given)	nt	nt	nt	i	nt	-4	nt	nt
Cc1ccc(S(=O)(=O)N2CCN(c3nc(CN4CCCC4)nc4sc(C)c(C)c34)CC2)cc1	nt	nt	19*	i	-2	27	4	0
CCOC(=O)c1ccc(-c2c(C)cc3oc(=O)cc(-c4ccccc4)c3c2C)cc1	nt	nt	nt	i	nt	2	nt	nt
CC1CN(C(=O)COC(=O)c2ccccc2O)CC(C)O1 (stereo not given)	2	8	-1	i	-2	3	nt	nt
COC(=O)C(C)N(C#N)c1nc(C)cc(C)n1 (stereo not given)	-4	5	4	i	0	-6	nt	nt
CCc1nc2c(OCc3ccc(C(=O)N(C)C)cc3)cccn2c1N(C)C(=O)Nc1ccccc1OC	nt	nt	nt	i	nt	-1	nt	nt
COc1ccc(NC(=O)CSc2nc(C)cs2)c([N+](=O)[O-])c1	nt	nt	nt	i	nt	3	nt	nt
Oc1cccc2cc3cccc(O)c3c(O)c12	9	25	35*	i	-1	70*	24*	-3
CCN(CC)CCN1C(=O)/C(=C\c2ccc(Cl)c([N+](=O)[O-])c2)SC1=Nc1ccc(OC)cc1	3	-9	19*	nt	3	5	-6	2
COc1ccc([C@H]2C[C@H](n3cc(C4CC4)nn3)[C@@H](O)CN2C(=O)C2CCCCC2)cc1	nt	nt	nt	i	nt	7	nt	nt
CCCn1c(=O)c(C(=O)Nc2ncccc2C)c(O)c2ccccc21	1	6	24*	i	3	14	21*	-5
N#Cc1ccc(-c2ccc3c(c2)OCO3)nc1SCC(=O)OCc1ccccc1	0	15	18*	i	3	-5	10	1
O=C(O)c1ccccc1Nc1ccnc(C(F)(F)F)c1	2	-9	1	i	1	-5	nt	nt
COc1ccc(/C=C/c2ccc3c(Br)ccc(O)c3n2)cc1	-1	0	22*	i	1	11	19*	-6
O=C(Nc1nnc(C2CC2)o1)c1ccc(S(=O)(=O)N2CCc3ccccc3C2)cc1	-3	21	30*	i	-2	16	31*	-1
COc1ccc(Nc2nc(-c3cccs3)cs2)cc1	0	19	-4	nt	0	nt	nt	nt
CC1(C(=O)NS(=O)(=O)c2ccccc2Cl)CCN1C(=O)CCc1cccs1 (stereo not given)	nt	nt	nt	i	nt	-2	nt	nt
O=c1[nH]n2c(=O)c3c([nH]c2c1N=Nc1cccc(Cl)c1)CCCC3	7	5	37*	i	2	25	26*	0
CCN(CC)CCOc1ccc(/C(=C(/Cl)c2ccccc2)c2ccccc2)cc1	-1	-16	19*!	i	4	5	-9	1
O=C1N/C(=C\c2nc3ccccc3s2)c2ccccc21	2	2	3	nt	1	nt	nt	nt
CCCCCCCCN1[C@@H](CC(=O)OC)c2cc(F)ccc2S1(=O)=O	4	1	0	i	4	-1	nt	nt
CCOc1ccccc1OCC(=O)Nc1nc2ccccc2[nH]1	2	1	-3	i	-3	-5	nt	nt
CC1(C(=O)NS(=O)(=O)c2ccccc2Cl)CCN1C(=O)c1ccccc1 (stereo not given)	nt	nt	nt	i	nt	-5	nt	nt
Brc1ccc(C2=Nn3c(nnc3-c3n[nH]c4c3CCC4)SC2)cc1	-1	24	22*	i	4	20	2	-2
O=[N+]([O-])c1ccc(Cc2cncc(O)c2)cc1	nt	nt	nt	i	nt	-7	nt	nt
SMILES	CTSL1 counter	HCV core dimer	PP1 counter	Myeloid diff 2	PP5 primary	NadD block	PP1 confirm	PP5 inh counter
CCOc1nc2cnccc2n(CC(=O)Nc2ccccc2C(=O)OC)c1=O	2	8	2	i	-1	3	nt	nt
CCOC(=O)N1CCN(/C=C(\C#N)c2nc3ccccc3s2)CC1	2	5	0	i	0	0	nt	nt
O=[N+]([O-])c1cc(Cl)cc(/C=N\Nc2ccccn2)c1O	1	-20	-4	nt	1	12	nt	nt
CCn1c(SCC(=O)Nc2cc(C)on2)nc2sc3c(c2c1=O)CCCC3	2	32	23*	i	5	1	28*	-2
COc1cccc(CN(C)S(=O)(=O)c2c(C)noc2C)c1OC	nt	nt	nt	i	nt	-8	nt	nt
NC(=O)CC(NC(=O)Cc1ccc(Br)cc1)c1ccc(NCCc2cccc(F)c2)c([N+](=O)[O-])c1 (stereo not given)	2	6	18*	i	1	-1	23*	-4
COc1ccc(NS(=O)(=O)c2ccc(N/N=C(\C)c3ccncc3)c([N+](=O)[O-])c2)cc1	1	15	24*	i	4	26	16*	6
O=C(Nc1ccc(Nc2ccncc2)cc1)c1ccc(Nc2ccnc3ccc([N+](=O)[O-])cc23)cc1[N+](=O)[O-]	-2	62*	41*	i	6	13	-11	1
O=C(CN1C(=O)NC(c2ccccc2)(c2ccccc2)C1=O)NCc1ccco1	nt	nt	nt	i	nt	-1	nt	nt
C=CCN(CC=C)S(=O)(=O)c1ccc(C(=O)Nc2nnc(CSC)o2)cc1	-2	-1	22*	i	0	23	19*	7
NS(=O)(=O)c1ccc(-c2ccc(C=C3C(=O)c4ccccc4C3=O)o2)cc1	-4	-10	-1	i	2	4	nt	nt
COC(=O)[C@H](Cc1ccccc1)NC(=O)C1(OC(C)=O)CC(OC(C)=O)C(OC(C)=O)C(OC(C)=O)C1 (stereo not given in full)	0	-1	-2	i	-1	-3	nt	nt
COc1cnc(-c2ccccn2)nc1Oc1ccccc1	-1	-1	23*	i	0	-1	17*	-3
CCCC(=O)NC(c1ccc(C(C)C)cc1)c1ccc2cccnc2c1O (stereo not given)	0	0	26*	?	-2	8	23*	-1
Cc1onc(-c2ccccc2)c1C(=O)NNC(=S)NC(=O)/C=C/c1cccs1	6	1	19*	i	1	9	9	0
COc1cc(-c2c(-c3ccsc3)sc3ccccc23)cc(OC)c1OC	nt	nt	0	i	1	-8	nt	nt
CC1CCN(S(=O)(=O)c2ccc3c(c2)N(C)C(=O)CC(=O)N3C)CC1	2	-7	-2	i	3	4	nt	nt
